Assay results: ChEMBL document CHEMBL4229344 (Eur J Med Chem, 2018)
Calls of active or inactive are those of the source. No cut-off for these calls is given here.

Legend:
[1] = system: Tyrosine-protein kinase ABL1 (Homo sapiens), P00519 [F317L]; test: Binding affinity to human non-phosphorylated ABL1 F317L mutant (S229 to K512 residues) expressed in mammalian expression system assessed as residual binding level at 1 uM by Kinomescan method relative to control
Summary of the method: (§1)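 Kinome-wide single-concentration binding screen (KINOMEscan) at 1 μM against a panel of 468 purified kinases and mutants. Read-out is relative binding of each kinase compared with control. Selectivity across the panel was summarised as an S(10) score.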

[2] = system: Tyrosine-protein kinase ABL1 (Homo sapiens), P00519 [H396P]; test: Binding affinity to human non-phosphorylated ABL1 H396P mutant (S229 to K512 residues) expressed in mammalian expression system assessed as residual binding level at 1 uM by Kinomescan method relative to control; summary of the method: as §1
[3] = molecular target: Tyrosine-protein kinase ABL1 (Homo sapiens, UniProt P00519); test: Binding affinity to wild-type human phosphorylated ABL1 (S229 to K512 residues) expressed in mammalian expression system assessed as residual binding level at 1 uM by Kinomescan method relative to control
[4] = molecular target: Serine/threonine-protein kinase BRSK1 (Homo sapiens) (UniProt Q8TDC3); test: Binding affinity to wild-type human partial length BRSK1 (M1 to E754 residues) expressed in bacterial expression system assessed as residual binding level at 1 uM by Kinomescan method relative to control
[5] = molecular target: Epidermal growth factor receptor (Homo sapiens) (UniProt P00533); test: Binding affinity to human partial length EGFR S752-I759del mutant expressed in bacterial expression system assessed as residual binding level at 1 uM by Kinomescan method relative to control; summary of the method: as §1
[6] = molecular target: Ephrin type-A receptor 7 (Homo sapiens) (UniProt Q15375); test: Binding affinity to wild-type human partial length EPHA7 (Y608 to S912 residues) expressed in bacterial expression system assessed as residual binding level at 1 uM by Kinomescan method relative to control
[7] = molecular target: Receptor tyrosine-protein kinase erbB-4 (Homo sapiens) (UniProt Q15303); test: Binding affinity to wild-type human partial length ERBB4 (L690 to K994 residues) expressed in bacterial expression system assessed as residual binding level at 1 uM by Kinomescan method relative to control
[8] = molecular target: Fibroblast growth factor receptor 1 (Homo sapiens) (UniProt P11362); test: Binding affinity to wild-type human partial length FGFR1 (P357 to V669 residues) expressed in bacterial expression system assessed as residual binding level at 1 uM by Kinomescan method relative to control
[9] = molecular target: Interleukin-1 receptor-associated kinase 4 (Homo sapiens) (UniProt Q9NWZ3); test: Binding affinity to wild-type human partial length IRAK4 (M1 to S460 residues) expressed in mammalian expression system assessed as residual binding level at 1 uM by Kinomescan method relative to control
[10] = molecular target: Tyrosine-protein kinase ITK/TSK (Homo sapiens) (UniProt Q08881); test: Binding affinity to wild-type human partial length ITK (R335 to L620 residues) expressed in bacterial expression system assessed as residual binding level at 1 uM by Kinomescan method relative to control
[11] = molecular target: Serine/threonine-protein kinase Nek1 (Homo sapiens) (UniProt Q96PY6); test: Binding affinity to wild-type human partial length NEK1 (M1 to K278 residues) expressed in bacterial expression system assessed as residual binding level at 1 uM by Kinomescan method relative to control
[12] = system: Phosphatidylinositol 4,5-bisphosphate 3-kinase catalytic subunit alpha isoform (Homo sapiens), P42336 [M1043I]; test: Binding affinity to human partial length PIK3CA M1043I mutant (R108 to N1068 residues) expressed in mammalian expression system assessed as residual binding level at 1 uM by Kinomescan method relative to control; summary of the method: as §1
[13] = molecular target: Protein kinase C delta type (Homo sapiens) (UniProt Q05655); test: Binding affinity to wild-type human partial length PRKCD (Q328 to D676 residues) expressed in bacterial expression system assessed as residual binding level at 1 uM by Kinomescan method relative to control
Summary of the method: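 KINOMEscan competition binding against a panel of 468 purified kinases/mutants, compound tested at 1 μM; readout is relative binding activity versus control.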

[14] = molecular target: Serine/threonine-protein kinase RIO3 (Homo sapiens) (UniProt O14730); test: Binding affinity to wild-type human full length RIOK3 (M1 to E519 residues) expressed in bacterial expression system assessed as residual binding level at 1 uM by Kinomescan method relative to control
Summary of the method: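 KINOMEscan competition binding against 468 purified kinases/mutants, test compound at 1 µM; residual binding relative to control.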

[15] = molecular target: Ribosomal protein S6 kinase alpha-5 (Homo sapiens) (UniProt O75582); test: Binding affinity to wild-type human partial length C-terminal RPS6KA5 kinase domain 2 (V390 to T718 residues) expressed in bacterial expression system assessed as residual binding level at 1 uM by Kinomescan method relative to control
[16] = molecular target: Serine/threonine-protein kinase Sgk1 (Homo sapiens) (UniProt O00141); test: Binding affinity to wild-type human partial length SGK (I60 to L431 residues) expressed in mammalian expression system assessed as residual binding level at 1 uM by Kinomescan method relative to control
[17] = molecular target: Serine/threonine-protein kinase TAO2 (Homo sapiens) (UniProt Q9UL54); test: Binding affinity to wild-type human partial length TAOK2 (M1 to A320 residues) expressed in mammalian expression system assessed as residual binding level at 1 uM by Kinomescan method relative to control
[18] = molecular target: Serine/threonine-protein kinase WNK4 (Homo sapiens) (UniProt Q96J92); test: Binding affinity to wild-type human partial length WNK4 (A31 to D461 residues) expressed in mammalian expression system assessed as residual binding level at 1 uM by Kinomescan method relative to control
[19] = molecular target: Mast/stem cell growth factor receptor Kit (Homo sapiens, UniProt P10721); test: Inhibition of c-KIT (unknown origin) using poly(4:1 Glu,Tyr) peptide as substrate preincubated for 1 hr followed by addition of ATP and measured after 30 mins by ADP-Glo bioluminescence assay
[20] = Cytotoxicity against mouse BA/F3 cells after 72 hrs by CellTiter-Glo or CCK-8 assay; format: cell-based, BaF3
Summary of the method: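 Parental BaF3 or IL-3-independent TEL-kinase BaF3 lines, made by retroviral infection and puromycin selection, grown in RPMI 1640 with 10% FBS. Cells seeded at 1–3 × 10^4 cells/mL with serial compound concentrations for 72 h. Viability read by CellTiter-Glo luminescence or CCK-8 absorbance at 450/655 nm and normalised to DMSO. GI50 obtained by triplicate testing with linear regression. Selectivity is the ratio of the two GI50 values.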

[21] = Half life in Sprague-Dawley rat at 10 mg/kg, po; format: ADME, organism-based; conditions: in vivo
NCI-H1703 = test: Cell cycle arrest in human NCI-H1703 cells assessed as accumulation at G0/G1 phase at 0.3 to 10 uM after 72 hrs in presence of PDGF-AA by propidium iodide/RNase staining-based flow cytometric analysis; format: functional
Summary of the method: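 Cells treated with compound or DMSO for the stated periods, fixed overnight in 70% cold ethanol at −20 °C, stained with PI/RNase buffer, then analysed by flow cytometry for cell-cycle distribution. For NCI-H1703 stimulation, PDGF AA was used at 100 ng/mL.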

Sequence of Phosphatidylinositol 4,5-bisphosphate 3-kinase catalytic subunit alpha isoform (Homo sapiens), P42336 [M1043I] (P42336 whole entry M1043I, the tested form may be a part, canonical isoform): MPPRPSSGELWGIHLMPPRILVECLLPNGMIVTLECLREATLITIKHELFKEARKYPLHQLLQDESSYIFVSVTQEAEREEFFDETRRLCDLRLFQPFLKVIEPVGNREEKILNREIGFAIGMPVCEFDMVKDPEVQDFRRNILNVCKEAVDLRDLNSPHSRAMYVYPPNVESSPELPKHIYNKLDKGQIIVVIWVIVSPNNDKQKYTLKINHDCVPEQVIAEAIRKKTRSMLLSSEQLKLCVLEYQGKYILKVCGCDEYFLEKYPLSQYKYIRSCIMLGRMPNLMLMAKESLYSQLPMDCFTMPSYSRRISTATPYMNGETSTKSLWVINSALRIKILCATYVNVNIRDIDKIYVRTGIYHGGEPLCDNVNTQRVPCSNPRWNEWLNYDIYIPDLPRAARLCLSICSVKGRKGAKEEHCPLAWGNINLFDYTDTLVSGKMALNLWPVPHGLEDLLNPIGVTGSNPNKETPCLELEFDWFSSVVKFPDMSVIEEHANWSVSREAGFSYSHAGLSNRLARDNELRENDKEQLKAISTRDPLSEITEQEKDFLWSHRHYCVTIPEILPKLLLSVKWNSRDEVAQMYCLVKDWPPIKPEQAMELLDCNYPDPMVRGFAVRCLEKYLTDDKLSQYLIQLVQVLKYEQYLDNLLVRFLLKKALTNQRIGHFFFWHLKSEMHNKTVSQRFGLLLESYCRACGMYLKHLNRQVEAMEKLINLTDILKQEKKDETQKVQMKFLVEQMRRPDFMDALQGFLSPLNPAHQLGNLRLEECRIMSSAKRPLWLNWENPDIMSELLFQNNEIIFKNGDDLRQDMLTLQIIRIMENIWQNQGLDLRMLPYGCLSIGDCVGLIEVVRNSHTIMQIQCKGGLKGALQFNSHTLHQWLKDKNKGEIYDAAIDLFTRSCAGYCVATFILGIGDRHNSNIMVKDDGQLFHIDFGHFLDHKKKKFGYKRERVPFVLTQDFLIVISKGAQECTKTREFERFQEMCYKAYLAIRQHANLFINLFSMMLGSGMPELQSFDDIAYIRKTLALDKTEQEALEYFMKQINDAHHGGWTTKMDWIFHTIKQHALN
Sequence of Tyrosine-protein kinase ITK/TSK (Homo sapiens) (Q08881 whole entry, the tested form may be a part): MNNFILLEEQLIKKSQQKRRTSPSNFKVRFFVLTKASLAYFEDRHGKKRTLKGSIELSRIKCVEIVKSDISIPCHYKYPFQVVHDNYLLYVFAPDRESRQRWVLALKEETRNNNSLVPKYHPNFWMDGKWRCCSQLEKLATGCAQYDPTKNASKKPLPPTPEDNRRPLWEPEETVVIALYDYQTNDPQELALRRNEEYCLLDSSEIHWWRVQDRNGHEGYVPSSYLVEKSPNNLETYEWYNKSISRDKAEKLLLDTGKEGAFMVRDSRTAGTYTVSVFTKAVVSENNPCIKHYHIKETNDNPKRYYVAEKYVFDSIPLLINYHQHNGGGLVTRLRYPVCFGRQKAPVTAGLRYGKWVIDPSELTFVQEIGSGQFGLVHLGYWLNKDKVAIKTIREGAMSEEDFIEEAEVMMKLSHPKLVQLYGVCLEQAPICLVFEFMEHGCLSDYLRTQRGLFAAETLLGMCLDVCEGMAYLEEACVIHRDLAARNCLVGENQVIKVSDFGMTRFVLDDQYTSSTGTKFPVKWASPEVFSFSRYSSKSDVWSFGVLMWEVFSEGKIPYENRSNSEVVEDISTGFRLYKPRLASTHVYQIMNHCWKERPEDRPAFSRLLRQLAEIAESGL
Sequence of Fibroblast growth factor receptor 1 (Homo sapiens) (P11362 22-822 limits assumed): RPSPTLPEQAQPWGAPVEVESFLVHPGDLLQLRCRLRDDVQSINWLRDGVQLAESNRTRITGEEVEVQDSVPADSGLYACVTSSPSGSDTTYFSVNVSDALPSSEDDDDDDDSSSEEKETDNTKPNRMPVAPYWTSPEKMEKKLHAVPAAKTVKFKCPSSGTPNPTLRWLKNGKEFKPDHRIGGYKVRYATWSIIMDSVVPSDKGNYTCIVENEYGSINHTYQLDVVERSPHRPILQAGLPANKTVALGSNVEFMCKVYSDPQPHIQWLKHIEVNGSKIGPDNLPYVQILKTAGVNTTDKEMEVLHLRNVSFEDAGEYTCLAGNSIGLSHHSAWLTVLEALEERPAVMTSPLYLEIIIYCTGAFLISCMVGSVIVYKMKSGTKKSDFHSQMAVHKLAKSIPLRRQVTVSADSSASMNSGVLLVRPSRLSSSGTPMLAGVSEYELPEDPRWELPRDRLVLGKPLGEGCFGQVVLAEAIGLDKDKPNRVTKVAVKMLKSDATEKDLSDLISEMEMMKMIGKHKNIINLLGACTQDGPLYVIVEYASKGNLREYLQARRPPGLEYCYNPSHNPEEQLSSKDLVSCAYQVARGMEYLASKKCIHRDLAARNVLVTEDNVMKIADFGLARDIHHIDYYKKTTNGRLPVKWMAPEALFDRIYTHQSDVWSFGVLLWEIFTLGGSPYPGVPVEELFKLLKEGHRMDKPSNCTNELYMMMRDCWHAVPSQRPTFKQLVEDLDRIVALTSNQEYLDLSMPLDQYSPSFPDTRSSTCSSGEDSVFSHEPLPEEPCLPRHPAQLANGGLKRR
Sequence of Interleukin-1 receptor-associated kinase 4 (Homo sapiens) (Q9NWZ3 whole entry, the tested form may be a part): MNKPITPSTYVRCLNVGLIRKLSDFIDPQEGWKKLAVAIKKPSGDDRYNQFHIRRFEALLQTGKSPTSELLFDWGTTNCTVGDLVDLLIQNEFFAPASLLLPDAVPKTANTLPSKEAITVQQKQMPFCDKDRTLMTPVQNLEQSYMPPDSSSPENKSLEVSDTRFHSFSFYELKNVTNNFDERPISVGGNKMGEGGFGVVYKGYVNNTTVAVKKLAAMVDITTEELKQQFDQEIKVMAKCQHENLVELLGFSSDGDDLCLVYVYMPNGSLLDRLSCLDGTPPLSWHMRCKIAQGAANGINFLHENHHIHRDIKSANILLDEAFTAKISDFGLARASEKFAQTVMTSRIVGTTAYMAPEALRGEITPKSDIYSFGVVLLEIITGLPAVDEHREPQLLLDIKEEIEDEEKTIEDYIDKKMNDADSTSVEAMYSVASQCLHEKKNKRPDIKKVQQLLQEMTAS
Sequence of Serine/threonine-protein kinase BRSK1 (Homo sapiens) (Q8TDC3 whole entry, the tested form may be a part): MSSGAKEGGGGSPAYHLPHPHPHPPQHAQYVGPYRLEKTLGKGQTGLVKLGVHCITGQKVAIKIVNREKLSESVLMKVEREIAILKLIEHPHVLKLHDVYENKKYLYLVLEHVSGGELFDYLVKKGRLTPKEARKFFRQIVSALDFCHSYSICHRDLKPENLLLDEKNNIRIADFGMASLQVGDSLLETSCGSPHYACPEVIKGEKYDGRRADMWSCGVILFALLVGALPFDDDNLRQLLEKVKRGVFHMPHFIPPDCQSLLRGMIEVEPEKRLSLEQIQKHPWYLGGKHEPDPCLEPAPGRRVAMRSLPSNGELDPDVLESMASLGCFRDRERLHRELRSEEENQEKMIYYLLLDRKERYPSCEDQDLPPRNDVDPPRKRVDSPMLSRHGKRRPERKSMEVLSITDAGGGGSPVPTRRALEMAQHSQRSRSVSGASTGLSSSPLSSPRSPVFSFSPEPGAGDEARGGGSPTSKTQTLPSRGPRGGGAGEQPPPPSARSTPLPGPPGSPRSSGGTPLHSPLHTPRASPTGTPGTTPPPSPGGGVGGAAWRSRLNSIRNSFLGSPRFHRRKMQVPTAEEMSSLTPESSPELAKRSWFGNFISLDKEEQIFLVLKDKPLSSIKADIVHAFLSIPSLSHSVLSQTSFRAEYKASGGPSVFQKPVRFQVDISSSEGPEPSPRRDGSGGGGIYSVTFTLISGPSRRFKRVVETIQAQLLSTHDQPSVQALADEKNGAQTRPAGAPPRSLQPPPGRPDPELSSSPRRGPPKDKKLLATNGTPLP
Sequence of Ribosomal protein S6 kinase alpha-5 (Homo sapiens) (O75582 whole entry, looked up, the tested form may be a part): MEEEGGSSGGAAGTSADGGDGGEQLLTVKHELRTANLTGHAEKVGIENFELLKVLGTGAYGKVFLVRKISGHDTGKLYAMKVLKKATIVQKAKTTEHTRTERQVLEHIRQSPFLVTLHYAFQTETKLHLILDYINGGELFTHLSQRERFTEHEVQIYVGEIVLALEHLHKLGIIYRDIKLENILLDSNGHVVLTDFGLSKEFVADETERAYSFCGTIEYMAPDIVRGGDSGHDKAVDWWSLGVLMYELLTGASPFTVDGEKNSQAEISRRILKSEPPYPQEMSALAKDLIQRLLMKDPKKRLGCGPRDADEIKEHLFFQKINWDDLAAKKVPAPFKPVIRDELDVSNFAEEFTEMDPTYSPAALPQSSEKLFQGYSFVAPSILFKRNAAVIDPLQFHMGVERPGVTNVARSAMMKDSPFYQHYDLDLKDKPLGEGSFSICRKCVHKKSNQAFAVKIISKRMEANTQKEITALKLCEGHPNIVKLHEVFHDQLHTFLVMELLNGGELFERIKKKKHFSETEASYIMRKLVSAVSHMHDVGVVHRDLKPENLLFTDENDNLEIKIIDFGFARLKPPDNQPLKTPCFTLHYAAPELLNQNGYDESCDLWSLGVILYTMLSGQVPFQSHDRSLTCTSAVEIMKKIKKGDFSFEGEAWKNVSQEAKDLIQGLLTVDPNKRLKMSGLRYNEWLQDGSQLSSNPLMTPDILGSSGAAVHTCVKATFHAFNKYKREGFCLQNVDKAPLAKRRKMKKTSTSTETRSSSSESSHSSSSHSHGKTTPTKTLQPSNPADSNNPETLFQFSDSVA
Sequence of Serine/threonine-protein kinase Sgk1 (Homo sapiens) (O00141 whole entry, the tested form may be a part): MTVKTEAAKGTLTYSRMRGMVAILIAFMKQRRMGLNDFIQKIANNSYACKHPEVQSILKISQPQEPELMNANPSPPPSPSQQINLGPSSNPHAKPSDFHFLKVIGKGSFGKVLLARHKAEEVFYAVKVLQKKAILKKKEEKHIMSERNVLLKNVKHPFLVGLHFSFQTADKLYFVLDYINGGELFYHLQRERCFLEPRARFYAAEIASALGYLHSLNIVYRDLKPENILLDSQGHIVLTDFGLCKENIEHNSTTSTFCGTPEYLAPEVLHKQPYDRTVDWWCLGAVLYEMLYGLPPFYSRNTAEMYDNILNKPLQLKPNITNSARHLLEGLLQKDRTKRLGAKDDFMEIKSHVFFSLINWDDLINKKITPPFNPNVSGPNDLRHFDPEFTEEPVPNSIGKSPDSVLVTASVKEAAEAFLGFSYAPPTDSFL

In the case of `Cc1ccc(NC(=O)c2ccc(CN(CCN(C)C)C(=O)c3cccnc3)cc2)cc1Nc1nccc(-c2cccnc2)n1`, the Activity [1] is reported as 79%, the Activity [2] is reported as 69% and the Activity [3] is reported as 73%. The Activity [4] was 93%, the Activity [5] was 90% and the Activity [6] was 100%. For the same molecule, the Activity [7] was 85%, the Activity [8] was 98% and the Activity [9] was 100%. The Activity [10] was 100%, the Activity [11] was 100% and the Activity [12] was 100%. For the same molecule, the Activity [13] was 87%, the Activity [14] was 69% and the Activity [15] was 89%. It also gave an Activity [16] of 100%, an Activity [17] of 77% and an Activity [18] of 100%. For the same molecule, the IC50 [19] was > 10 µM, the GI50 at 72 h [20] was > 10 µM and the half-life [21] was 2.03 h. For the same molecule, the Activity (NCI-H1703) was “Active”.
